Activity calls are given as the source filed them. The calls are words filed in the database; no cut-off is given here.
Test system: not listed separately
Assay: Inhibition of phosphatidylserine-stimulated GTPase activity of sheep brain Dynamin 1 expressed in Sf21 cells assessed as inhibition of orthophosphate release from GTP up to 300 uM by malachite green method
Settings: Ovis aries
Method in brief: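 DynI at 50 nM final was stimulated with phosphatidylserine liposomes for 30 min. Orthophosphate released from GTP was detected colorimetrically by Malachite Green. Compounds came from 30 mM DMSO stocks diluted in 50% DMSO/20 mM Tris-HCl pH 7.4; final DMSO was at most 3.3%.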

Structure (SMILES) | inhibition
COc1ccc(CNC2=CC(=O)c3ccccc3C2=O)cc1 | inactive
O=C1C=C(NCc2cccnc2)C(=O)C=C1NCc1cccnc1 | inactive
O=C1C=C(NCc2ccc(F)cc2)C(=O)C=C1NCc1ccc(F)cc1 | inactive
CCCCCNC1=CC(=O)C(NCCCCC)=CC1=O | inactive
C=CCNC1=CC(=O)C(NCC=C)=CC1=O | inactive
O=C1C=C(NCCO)C(=O)c2ccccc21 | inactive
O=C1C=C(NCc2ccccc2)C(=O)c2ccccc21 | inactive
CSCCNC1=CC(=O)C(NCCSC)=CC1=O | inactive
CCCNC1=CC(=O)C(NCCC)=CC1=O | inactive
O=C1C=C(NCCc2ccccc2)C(=O)C=C1NCCc1ccccc1 | inactive
O=C1C=C(NCCCO)C(=O)c2ccccc21 | inactive
Cc1ccccc1NC1=CC(=O)C(Nc2ccccc2C)=CC1=O | inactive
CC(C)CCNC1=CC(=O)C(NCCC(C)C)=CC1=O | inactive
O=C(O)c1ccc(NC2=CC(=O)c3ccccc3C2=O)cc1 | inactive
O=C(O)c1cccc(NC2=CC(=O)c3ccccc3C2=O)c1 | inactive
COCCNC1=CC(=O)C(NCCOC)=CC1=O | inactive
Cc1ccc(CNC2=CC(=O)C(NCc3ccc(C)cc3)=CC2=O)cc1 | inactive
O=C1C=C(NCc2ccc(Cl)cc2)C(=O)C=C1NCc1ccc(Cl)cc1 | inactive
O=C1C=C(Nc2ccccc2)C(=O)c2ccccc21 | inactive
O=C1C=C(Nc2ccccc2)C(=O)C=C1Nc1ccccc1 | inactive
O=C1C=C(NCc2ccc(Br)cc2)C(=O)C=C1NCc1ccc(Br)cc1 | inactive
CCCCNC1=CC(=O)C(NCCCC)=CC1=O | inactive
COc1ccccc1NC1=CC(=O)C(Nc2ccccc2OC)=CC1=O | inactive
O=C1C=C(Nc2cccc(CO)c2)C(=O)C=C1Nc1cccc(CO)c1 | inactive
O=C1C=C(NCCCO)C(=O)C=C1NCCCO | inactive
CCNC1=CC(=O)C(NCC)=CC1=O | inactive
O=C1C=C(NCc2ccccc2)C(=O)C=C1NCc1ccccc1 | inactive
O=C1C=C(NCCCCl)C(=O)C=C1NCCCCl | inactive
O=C1C=C(NCCCCO)C(=O)C=C1NCCCCO | inactive
COCCCNC1=CC(=O)C(NCCCOC)=CC1=O | inactive

Target: T1, Dynamin-1 (Homo sapiens) (UniProt Q05193)
T1 sequence (whole entry): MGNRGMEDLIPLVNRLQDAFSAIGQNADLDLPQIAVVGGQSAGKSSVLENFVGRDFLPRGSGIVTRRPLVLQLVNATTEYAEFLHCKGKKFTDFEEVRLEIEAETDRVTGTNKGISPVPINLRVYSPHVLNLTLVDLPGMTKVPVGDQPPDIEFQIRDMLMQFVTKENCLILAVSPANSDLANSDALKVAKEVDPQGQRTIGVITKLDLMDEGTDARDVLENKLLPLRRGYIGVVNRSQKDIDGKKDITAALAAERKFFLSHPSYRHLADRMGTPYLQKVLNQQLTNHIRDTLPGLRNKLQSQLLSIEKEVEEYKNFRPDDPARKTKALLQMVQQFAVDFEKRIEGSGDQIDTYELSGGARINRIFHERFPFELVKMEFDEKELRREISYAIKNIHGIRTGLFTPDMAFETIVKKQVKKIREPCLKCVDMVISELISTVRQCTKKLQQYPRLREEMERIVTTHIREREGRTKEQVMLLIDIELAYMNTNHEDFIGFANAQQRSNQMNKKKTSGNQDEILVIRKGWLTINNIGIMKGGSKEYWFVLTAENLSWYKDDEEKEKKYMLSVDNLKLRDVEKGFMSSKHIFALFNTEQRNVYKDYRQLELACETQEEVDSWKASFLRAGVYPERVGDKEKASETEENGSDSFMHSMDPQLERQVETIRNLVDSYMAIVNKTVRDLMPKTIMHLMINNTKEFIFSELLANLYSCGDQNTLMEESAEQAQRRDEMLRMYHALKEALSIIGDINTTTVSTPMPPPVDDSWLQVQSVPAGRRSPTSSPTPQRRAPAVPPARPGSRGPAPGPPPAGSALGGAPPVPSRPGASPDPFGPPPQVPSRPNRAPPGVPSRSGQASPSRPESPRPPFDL
Assay: Inhibition of Dynamin 1 in serum-starved human U2OS cells assessed as inhibition of clathrin-mediated Alexa-495-cojugated transferrin uptake pretreated up to 300 uM for 30 mins by high-content imaging method
Format: cell-based
Settings: not given
Method in brief: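 U2OS cells plated on fibronectin-coated glass to 70–80% confluency and serum-starved overnight (16 h). Pretreated with compound or 1% DMSO vehicle for 30 min, then given fluorescent transferrin for 8 min at 37 °C.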

Structure (SMILES) | inhibition
O=C1C=C(Nc2cccc(O)c2)C(=O)C=C1Nc1cccc(O)c1 | inactive

Target: T2, Dynamin-2 (Rattus norvegicus) (UniProt P39052)
T2 sequence (whole entry): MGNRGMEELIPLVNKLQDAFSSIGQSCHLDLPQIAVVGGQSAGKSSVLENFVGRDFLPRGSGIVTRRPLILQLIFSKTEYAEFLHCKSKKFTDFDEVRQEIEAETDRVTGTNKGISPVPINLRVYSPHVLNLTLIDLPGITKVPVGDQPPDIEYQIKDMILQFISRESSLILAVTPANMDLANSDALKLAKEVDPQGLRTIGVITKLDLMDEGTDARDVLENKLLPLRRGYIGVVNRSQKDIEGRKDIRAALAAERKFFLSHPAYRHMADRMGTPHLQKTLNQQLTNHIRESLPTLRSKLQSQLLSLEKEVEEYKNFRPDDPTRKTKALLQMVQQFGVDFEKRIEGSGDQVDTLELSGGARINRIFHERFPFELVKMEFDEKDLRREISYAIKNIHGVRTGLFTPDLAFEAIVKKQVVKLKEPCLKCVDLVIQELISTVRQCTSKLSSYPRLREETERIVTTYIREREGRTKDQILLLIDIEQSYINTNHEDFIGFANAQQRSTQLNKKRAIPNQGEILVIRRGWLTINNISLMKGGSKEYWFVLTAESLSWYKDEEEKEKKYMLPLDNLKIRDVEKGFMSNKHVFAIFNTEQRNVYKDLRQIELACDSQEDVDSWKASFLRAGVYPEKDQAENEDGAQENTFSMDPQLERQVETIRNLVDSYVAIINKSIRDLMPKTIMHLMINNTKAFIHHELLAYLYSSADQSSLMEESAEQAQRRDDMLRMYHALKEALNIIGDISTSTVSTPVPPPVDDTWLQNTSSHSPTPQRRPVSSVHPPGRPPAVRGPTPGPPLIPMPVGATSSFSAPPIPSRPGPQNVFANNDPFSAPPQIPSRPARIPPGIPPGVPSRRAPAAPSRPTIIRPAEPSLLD
Assay: Inhibition of phosphatidylserine-stimulated GTPase activity of recombinant rat Dynamin 2 expressed in Sf21 cells assessed as inhibition of orthophosphate release from GTP up to 300 uM by malachite green method
Settings: not given
Method in brief: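 His-6-tagged rat dynII from pIEx-6-transfected Sf21 cells (polyethylenimine, DNA:PEI 1:5, 48 h), purified on GST-Amph2-SH3-sepharose. Enzyme at 50 nM final was stimulated with phosphatidylserine liposomes for 90 min. GTP-derived Pi release was read colorimetrically with Malachite Green. Final DMSO was at most 3.3%.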

Structure (SMILES) | inhibition
O=C1C=C(NCc2ccccc2)C(=O)C=C1NCc1ccccc1 | inactive

Target: T3, Dynamin-2 (Rattus norvegicus, UniProt P39052)
T3 sequence (P39052 whole entry): T2 sequence (whole entry)
Assay: Inhibition of phosphatidylserine-stimulated GTPase activity of recombinant rat Dynamin 2 expressed in Sf21 cells assessed as inhibition of orthophosphate release from GTP by malachite green method
Settings: not given
Method in brief: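 His-6-tagged rat dynII expressed in Sf21 cells after polyethylenimine transfection (48 h), purified on GST-Amph2-SH3-sepharose. Enzyme at 50 nM, stimulated with phosphatidylserine liposomes for 90 min. Pi release from GTP read colorimetrically with malachite green. Final DMSO at most 3.3%.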

IC50 [µM] | Structure (SMILES)
14.7 | O=C1C=C(Nc2cccc(C(=O)O)c2)C(=O)C=C1Nc1cccc(C(=O)O)c1
9.1 | O=C1C=C(Nc2ccc(C(=O)O)cc2)C(=O)C=C1Nc1ccc(C(=O)O)cc1
23.6 | O=C1C=C(Nc2ccc(O)cc2)C(=O)C=C1Nc1ccc(O)cc1

Structure (SMILES) | IC50 [µM]
O=C1C=C(Nc2cccc(O)c2)C(=O)C=C1Nc1cccc(O)c1 | 43.7

Test system: not listed separately
Assay: Competitive inhibition of phosphatidylserine-stimulated GTPase activity of sheep brain Dynamin 1 expressed in Sf21 cells by Lineweaver-Burk plot method in presence of Mg2+ and GTP
Settings: Ovis aries

Structure (SMILES) | inhibition
O=C1C=C(Nc2ccc(CO)cc2)C(=O)C=C1Nc1ccc(CO)cc1 | Active

Test system: not listed separately
Assay: Inhibition of phosphatidylserine-stimulated GTPase activity of sheep brain Dynamin 1 expressed in Sf21 cells assessed as inhibition of orthophosphate release from GTP by malachite green method
Design: species or system Ovis aries
Settings: not given
Method in brief: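 DynI at 50 nM, stimulated with phosphatidylserine liposomes for 30 min. Pi release from GTP detected colorimetrically by malachite green. Compounds diluted from DMSO stocks, final DMSO at most 3.3%.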

IC50 [µM] | Structure (SMILES)
25.4 | O=C1C=C(Nc2cccc(C(=O)O)c2)C(=O)C=C1Nc1cccc(C(=O)O)c1
> 300 | COc1cccc(NC2=CC(=O)C(Nc3cccc(OC)c3)=CC2=O)c1
58 | O=C1C=C(NCCCBr)C(=O)C=C1NCCCBr
112 | O=C1C=C(NCc2ccc(O)cc2)C(=O)C=C1NCc1ccc(O)cc1
> 300 | COc1ccc(NC2=CC(=O)C(Nc3ccc(OC)cc3)=CC2=O)cc1
314 | O=C(O)c1ccccc1NC1=CC(=O)c2ccccc2C1=O
150 | O=C1C=C(NCc2ccc(O)cc2)C(=O)c2ccccc21
116 | O=C1C=C(NCCO)C(=O)C=C1NCCO
50.2 | O=C1C=C(Nc2ccccc2C(=O)O)C(=O)C=C1Nc1ccccc1C(=O)O
> 300 | O=C1C=C(Nc2ccccc2CO)C(=O)C=C1Nc1ccccc1CO
10.6 | O=C1C=C(Nc2ccc(C(=O)O)cc2)C(=O)C=C1Nc1ccc(C(=O)O)cc1
11.1 | O=C1C=C(Nc2ccc(O)cc2)C(=O)C=C1Nc1ccc(O)cc1
29.5 | O=C1C=C(Nc2ccc(CO)cc2)C(=O)c2ccccc21
387 | O=C1C=C(Nc2ccccc2Br)C(=O)C=C1Nc1ccccc1Br
170 | COc1ccc(CNC2=CC(=O)C(NCc3ccc(OC)cc3)=CC2=O)cc1
109 | O=C1C=C(Nc2cccc(O)c2)C(=O)c2ccccc21
22.4 | O=C1C=C(Nc2ccc(O)cc2)C(=O)c2ccccc21
> 300 | CN(C)CCNC1=CC(=O)C(NCCN(C)C)=CC1=O
> 300 | CCCCCCNC1=CC(=O)C(NCCCCCC)=CC1=O
29 | O=C1C=C(NCc2ccc(C(=O)O)cc2)C(=O)C=C1NCc1ccc(C(=O)O)cc1
30.3 | O=C1C=C(Nc2cccc(CO)c2)C(=O)c2ccccc21

Structure (SMILES) | IC50 [µM]
O=C1C=C(Nc2ccc(CO)cc2)C(=O)C=C1Nc1ccc(CO)cc1 | 21.5
O=C1C=C(Nc2cccc(O)c2)C(=O)C=C1Nc1cccc(O)c1 | 57.9
O=C1C=C(NCc2ccccc2)C(=O)C=C1NCc1ccccc1 | 273

From ChEMBL document CHEMBL3351413, “Development of quinone analogues as dynamin GTPase inhibitors” (Eur J Med Chem, 2014)
